From ChEMBL document CHEMBL1138216, “Design and synthesis of novel derivatives of the muscarinic agonist tetra(ethylene glycol)(3-methoxy-1,2,5-thiadiazol-4-yl) [3-(1-methyl-1,2,5,6-tetrahydropyrid-3-yl)-1,2,5-thiadiazol-4-yl] ether (CDD-0304): effects of structural modifications on the binding and activity at muscarinic receptor …” (J Med Chem, 2006)
Where a chain is given by its changes, count along the chain named. The source made the active and inactive calls. No cut-off for these calls is given here.

Tests used:
[1] = target: T1, Muscarinic acetylcholine receptor M1/M5 chimeric protein (Homo sapiens) (UniProt P11229+P08912); assay: Agonist activity at human M1/M5(o3) chimeric receptor expressed in A9 L cells assessed as stimulation of phosphoinositide hydrolysis relative to carbachol; type: functional, cell-based; details: L929
Procedure, shortened: (§1)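 A9 L cells stably expressing the receptor, seeded 24 h, labelled overnight with 10 µCi/mL [3H]inositol in inositol-free DMEM; ligands in HBSS with 10 mM LiCl, 20 mM HEPES, 37 °C, 1 h; formic acid extraction, inositol phosphates counted by SPA beads.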

[2] = target: Muscarinic acetylcholine receptor M3 (Homo sapiens, UniProt P20309); assay: Agonist activity at human M3 receptor expressed in A9 L cells assessed as stimulation of phosphoinositide hydrolysis relative to carbachol; type: functional, cell-based; details: L929; procedure, shortened: as §1
[3] = target: T1, Muscarinic acetylcholine receptor M1/M5 chimeric protein (Homo sapiens); assay: Agonist activity at human M1/M5(o2) chimeric receptor expressed in A9 L cells assessed as stimulation of phosphoinositide hydrolysis relative to carbachol; type: functional, cell-based; details: L929; procedure, shortened: as §1
[4] = target: T2, Muscarinic acetylcholine receptor M2 (Homo sapiens) (UniProt P08172); assay: Activity at human M2 receptor assessed as inhibition of forskolin-stimulated cAMP accumulation relative to carbachol; type: functional
T2 sequence (whole entry): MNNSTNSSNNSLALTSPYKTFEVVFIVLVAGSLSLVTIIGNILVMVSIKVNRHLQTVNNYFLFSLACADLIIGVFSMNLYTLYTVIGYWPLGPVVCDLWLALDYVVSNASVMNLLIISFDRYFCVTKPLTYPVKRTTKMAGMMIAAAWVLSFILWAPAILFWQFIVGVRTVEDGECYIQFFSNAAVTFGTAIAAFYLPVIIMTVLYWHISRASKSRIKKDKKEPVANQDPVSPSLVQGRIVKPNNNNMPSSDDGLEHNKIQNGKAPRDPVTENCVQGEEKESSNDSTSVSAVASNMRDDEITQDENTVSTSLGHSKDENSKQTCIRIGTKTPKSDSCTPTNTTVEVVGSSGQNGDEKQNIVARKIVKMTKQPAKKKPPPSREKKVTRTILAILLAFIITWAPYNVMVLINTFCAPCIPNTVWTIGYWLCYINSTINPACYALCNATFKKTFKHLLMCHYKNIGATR

[5] = target: T3, Muscarinic acetylcholine receptor M4 (Homo sapiens) (UniProt P08173); assay: Activity at human M4 receptor assessed as inhibition of forskolin-stimulated cAMP accumulation relative to carbachol; type: functional
T3 sequence (whole entry): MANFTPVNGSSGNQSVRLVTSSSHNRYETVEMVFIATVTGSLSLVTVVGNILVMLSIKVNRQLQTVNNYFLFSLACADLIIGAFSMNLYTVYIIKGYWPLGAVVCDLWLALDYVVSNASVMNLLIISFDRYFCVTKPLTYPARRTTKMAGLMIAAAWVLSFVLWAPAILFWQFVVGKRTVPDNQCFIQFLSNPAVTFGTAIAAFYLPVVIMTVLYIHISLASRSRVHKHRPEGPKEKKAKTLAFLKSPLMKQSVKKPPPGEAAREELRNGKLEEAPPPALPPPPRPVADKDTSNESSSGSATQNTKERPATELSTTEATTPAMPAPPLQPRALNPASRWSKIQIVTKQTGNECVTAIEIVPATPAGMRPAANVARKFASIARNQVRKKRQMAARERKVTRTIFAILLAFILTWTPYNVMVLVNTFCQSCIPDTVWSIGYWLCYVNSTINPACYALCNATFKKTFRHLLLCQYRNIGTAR

[6] = target: T4, Muscarinic acetylcholine receptor M1 (Homo sapiens) (UniProt P11229); assay: Agonist activity at human M1 receptor expressed in A9 L cells assessed as stimulation of phosphoinositide hydrolysis relative to carbachol; type: functional, cell-based; details: L929; procedure, shortened: as §1
T4 sequence (whole entry): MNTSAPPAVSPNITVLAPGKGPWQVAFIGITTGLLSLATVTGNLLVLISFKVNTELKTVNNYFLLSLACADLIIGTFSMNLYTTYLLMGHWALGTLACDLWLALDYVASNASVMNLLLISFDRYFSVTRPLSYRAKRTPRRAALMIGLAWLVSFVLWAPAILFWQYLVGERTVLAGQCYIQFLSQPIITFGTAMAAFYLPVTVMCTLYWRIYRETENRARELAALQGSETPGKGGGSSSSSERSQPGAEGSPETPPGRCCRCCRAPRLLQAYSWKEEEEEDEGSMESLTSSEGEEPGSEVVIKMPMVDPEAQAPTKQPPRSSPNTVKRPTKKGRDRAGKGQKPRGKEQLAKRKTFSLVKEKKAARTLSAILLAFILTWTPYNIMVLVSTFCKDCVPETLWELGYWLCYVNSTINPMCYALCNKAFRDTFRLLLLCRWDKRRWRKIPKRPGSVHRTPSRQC

[7] = tested on: T5, Muscarinic acetylcholine receptor M1 (Homo sapiens), P11229 [E170K]; assay: Agonist activity at human M1 receptor E170K mutant expressed in A9 L cells assessed as stimulation of phosphoinositide hydrolysis relative to carbachol; type: functional, cell-based; details: L929; procedure, shortened: as §1
T5 sequence (whole entry): T4 sequence (whole entry) with E170K

[8] = target: T1, Muscarinic acetylcholine receptor M1/M5 chimeric protein (Homo sapiens); assay: Agonist activity at human M1/M5(o2o3) chimeric receptor expressed in A9 L cells assessed as stimulation of phosphoinositide hydrolysis relative to carbachol; type: functional, cell-based; details: L929; procedure, shortened: as §1

T1 sequence (P08912 whole entry, looked up, change not shown, one chain of several): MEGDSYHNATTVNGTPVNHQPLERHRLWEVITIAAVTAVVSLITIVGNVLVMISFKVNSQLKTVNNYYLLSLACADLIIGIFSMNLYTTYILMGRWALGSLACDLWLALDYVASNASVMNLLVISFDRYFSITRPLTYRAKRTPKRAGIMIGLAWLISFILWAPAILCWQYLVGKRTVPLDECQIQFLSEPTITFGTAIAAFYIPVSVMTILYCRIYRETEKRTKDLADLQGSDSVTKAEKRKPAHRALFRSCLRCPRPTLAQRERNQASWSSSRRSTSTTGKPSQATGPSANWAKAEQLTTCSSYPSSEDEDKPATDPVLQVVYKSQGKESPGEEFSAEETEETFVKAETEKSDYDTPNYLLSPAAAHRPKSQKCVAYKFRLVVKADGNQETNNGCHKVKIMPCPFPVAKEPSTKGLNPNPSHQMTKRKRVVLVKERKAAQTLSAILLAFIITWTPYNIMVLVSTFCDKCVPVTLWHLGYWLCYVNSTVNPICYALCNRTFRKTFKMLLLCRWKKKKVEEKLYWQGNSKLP
Muscarinic acetylcholine receptor M3, sequence (P20309 whole entry, looked up): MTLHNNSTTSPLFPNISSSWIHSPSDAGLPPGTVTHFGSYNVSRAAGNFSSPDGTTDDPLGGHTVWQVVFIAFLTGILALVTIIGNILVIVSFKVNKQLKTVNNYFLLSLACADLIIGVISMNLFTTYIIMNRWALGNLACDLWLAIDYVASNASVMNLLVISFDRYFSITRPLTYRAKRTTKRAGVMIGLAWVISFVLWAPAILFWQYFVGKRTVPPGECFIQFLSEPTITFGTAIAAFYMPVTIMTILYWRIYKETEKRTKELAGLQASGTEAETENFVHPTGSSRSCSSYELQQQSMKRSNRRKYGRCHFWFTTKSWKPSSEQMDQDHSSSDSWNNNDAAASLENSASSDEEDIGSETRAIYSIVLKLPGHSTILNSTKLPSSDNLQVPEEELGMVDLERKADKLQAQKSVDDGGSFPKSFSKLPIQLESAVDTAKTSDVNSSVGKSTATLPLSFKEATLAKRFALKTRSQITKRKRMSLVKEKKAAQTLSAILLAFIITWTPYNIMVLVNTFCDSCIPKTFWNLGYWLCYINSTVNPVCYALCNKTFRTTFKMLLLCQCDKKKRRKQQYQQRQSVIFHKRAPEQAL

| SMILES | Smax [1] | Activity [2] | Smax [3] | Imax [4] | Imax [5] | Smax [6] | Smax [7] | Smax [8] | Smax [2] | Activity [4] |
| --- | --- | --- | --- | --- | --- | --- | --- | --- | --- | --- |
| COc1nsnc1OCCOCCOCCOCCOc1nsnc1C1=CCCN(C)C1 | 9.7% | inactive | 20% | 120% | 40% | 47% | 27% | 5.3% | – | – |
| CCCCCCOc1nsnc1C1=CCCN(C)C1 [XANOMELINE] | 21% | – | 75% | – | 77% | 71% | 31% | 20% | 80% | inactive |
